Source: ChEMBL document CHEMBL4196218, “Synthesis and in Vitro Bioactivity of Polyunsaturated Fatty Acid Conjugates of Combretastatin A-4” (J Nat Prod, 2018)
Calls of active or inactive are those of the source. The calls are words filed in the database; no cut-off is given here.

Columns and labels:
MCF7 [1] = assay: Cytotoxicity against human MCF7 cells after 72 hrs by MTS/PMS assay; format: functional, cell-based; conditions: for IC50: MCF7, 72 h
Summary of the method: (§1)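 MCF-7 cells grown in DMEM with 10% heat-inactivated FBS, penicillin, streptomycin, L-glutamine and MEM NEAA at 37 °C, 5% CO2. Seeded at 5000 cells/well. After 24 h, given fresh medium plus compound (DMSO stock diluted in DPBS; final 0–10 μM) for 72 h. Then serum-free medium with MTS/PMS for 1 h at 37 °C. A490 read, viability as % of untreated cells. IC50 read graphically. Six replicates, three independent experiments.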

Bos taurus [2] = species on record: Bos taurus; assay: Inhibition of bovine tubulin polymerization at 1 uM measured every 30 secs for 2 hrs by turbidity method
Summary of the method: (§2)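 Kit-based turbidity assay with tubulin at 26.7 μM (2.94 mg/mL) in G-PB buffer (polymerization buffer, GTP, glycerol), assembled on ice. Compound stocks in DMSO diluted in water to give 1 or 10 μM. A350 read every 30 s for 2 h at 37 °C. Nocodazole and DMSO (1.43% or 0.14% v/v) as controls. Duplicate assays. Area under curve compared by one-way ANOVA with Bonferroni post-test.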

Bos taurus [3] = species on record: Bos taurus; assay: Inhibition of bovine tubulin polymerization assessed as lag time for tubulin polymerization at 1 uM measured every 30 secs for 2 hrs by turbidity method; summary of the method: as §2
Bos taurus [4] = species on record: Bos taurus; assay: Inhibition of bovine tubulin polymerization at 10 uM measured every 30 secs for 2 hrs by turbidity method; summary of the method: as §2
MCF7 [5] = assay: Cytotoxicity against human MCF7 cells assessed as cell viability at 5 to 10 uM after 72 hrs by MTS/PMS assay relative to control; format: functional; summary of the method: as §1

## CCCCC/C=C\C/C=C\C/C=C\C/C=C\CCCC(=O)Oc1cc(/C=C\c2cc(OC)c(OC)c(OC)c2)ccc1OC
MCF7 [1]
  Activity: Dose-dependent effect
  IC50: 700 nM
Bos taurus [2]
  inhibition: Active
Bos taurus [3]
  TIME: 0.25 to 0.333 h
Bos taurus [4]
  inhibition: inactive

## CC/C=C\C/C=C\C/C=C\CCCCCCCC(=O)Oc1cc(/C=C\c2cc(OC)c(OC)c(OC)c2)ccc1OC
MCF7 [1]
  IC50: > 10000 nM
MCF7 [5]
  Activity: 65 - 75%
Bos taurus [2]
  inhibition: Active
Bos taurus [3]
  TIME: 0.25 to 0.333 h
Bos taurus [4]
  inhibition: inactive

## CCCCC/C=C\C/C=C\CCCCCCCC(=O)Oc1cc(/C=C\c2cc(OC)c(OC)c(OC)c2)ccc1OC
MCF7 [1]
  IC50: > 10000 nM
MCF7 [5]
  Activity: 65 - 75%
Bos taurus [2]
  inhibition: Active
Bos taurus [3]
  TIME: 0.25 to 0.333 h
Bos taurus [4]
  inhibition: inactive

## COc1ccc(/C=C\c2cc(OC)c(OC)c(OC)c2)cc1O [COMBRETASTATIN A4]
MCF7 [1]
  IC50: 200 nM
Bos taurus [2]
  inhibition: Active
